High-throughput results as filed in PubChem.
PGC1a acetyl inh – modulators of PGC1a acetylation. AID 651687. 350,000 compounds, 0.17% hits. inhibition, % at 15.6 µM. U2OS PGC1a acetylation, AlphaScreen anti-acetyl-lysine; with virally co-expressed GCN5 acetyltransferase;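 active = every replicate shows inhibition of at least 40%; inconclusive = mean inhibition at least 40% but some replicate below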;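 also: 0% = neutral control wells and 100% = positive control wells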
FN deposition inh – fibronectin deposition inhibition. 350,000 compounds, 0.086% hits. AID 743247. inhibition, % at 12.6 µM. AH1F fibroblasts, Alexa488-fibronectin deposition fluorescence, overnight;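 active = mean inhibition across replicates of 30% or more, regardless of how many single replicates reach that level; inconclusive = mean under 30% yet at least half of replicates reach 30%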;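 also: positive control wells lacked labelled fibronectin entirely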
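Schedule: 1 h cell adhesion before compound, then overnight fibronectin incubation; test system: AH1F fibroblast monolayer depositing Alexa488-labelled fibronectin into matrix; quantity: 10000 AH1F cells per well; probe or stimulus: fluorescent fibronectin at 24 nM final; signal: fluorescence, ex 485 nm, em 525 nm; evaluation: percent inhibition as loss of matrix-bound fibronectin fluorescence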
Xi reactivation – X-chromosome reactivation activator; AID 743238; activation, % at 7.58 µM; XiGFP mouse fibroblasts, % GFP-positive cells imaging, 3 d; cells co-treated with 5-aza-dC sensitizer; scaled so ellipticine positive control = 100%; 360,000 compounds, 0.055% hits;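 active = mean normalized replicate activation at least 10% and every replicate at or above 10%; inconclusive = only one of the two criteria met; inactive = mean below 10% and not all replicates reach 10%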;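 also: 0% = median of on-plate neutral control wells and 100% = ellipticine 6 µM median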
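Assay system: SV40-immortalized XiGFP fibroblast cells, line 68-5-11; buffer or medium: DMEM plus 5-aza-dC sensitizer; compound: one concentration, pinned; timing: compounds 3 days, fix/stain 15 min at room temperature; benchmarks: positive control ellipticine, 6 µM final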
CFTR F508del cor – correctors of CFTR F508del function in bronchial epithelial cells; 350,000 compounds, 0.36% hits; activity (quench increase), % at 7.58 µM; CFBE cells, YFP halide quenching; stimulated with forskolin plus potentiator P3; % fluorescence drop versus neutral controls;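 active = mean added fluorescence quench of at least 8% versus neutral control, with both replicates also reaching 8%; inconclusive = only one of the mean or replicate conditions met; inactive = mean below 8% and not both replicates reaching 8%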;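 also: cells transiently co-express mutant CFTR-F508del with the halide-sensitive YFP; corrector assay measuring rescue of mutant channel to the surface after 24 h compound exposure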
DENV2 CPE rescue – inhibitors of DENV2 cytopathic effect; DENV2-infected cells, cytopathic effect rescue, plate reader; 350,000 compounds, 1.7% hits; CPE inhibition, % at 9.99 µM; in the data active = CPE inhibition above about 20%, passing the limit was not always enough; inconclusive = no clear call, values can overlap the other calls; tested in BHK-21 cells;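 also: 0% = median of neutral control wells and 100% = median of positive control wells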
Cneo AK release – causes C. neoformans cell lysis. AID 651654. adenylate kinase release luminescence, 4 h; normalised: neutral wells 0, clomiphene wells 100. 360,000 compounds, 0.2% hits. lysis activity, % at 15 µM;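 active = mean lysis activity across replicates of at least 80%, whatever share of replicates individually reach that level; inactive = mean lysis activity below 80%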
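Material – Cryptococcus neoformans yeast cells · Quantity – 5 × 10^6 yeast cells/mL · Buffer or medium – YPD medium · Compound – single dose · Timing – 4 h static compound exposure, 37 °C, read 1 h post-reagent · Signal – adenylate kinase release luminescence · Read-out basis – lysis from increased AK signal · Benchmarks – Clomiphene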
* = called active by the depositor; ? = inconclusive; nt = no result given; ! = not confirmed by another sample. Rows were chosen to be rich in hits. Some 1.9% of all compounds tested hit in one or more screens of this group.

SMILES	PGC1a acetyl inh	FN deposition inh	Xi reactivation	CFTR F508del cor	DENV2 CPE rescue	Cneo AK release
C[C@H](CO)N1C[C@H](C)[C@H](CN(C)Cc2ccc(-c3ccccc3)cc2)Oc2ccc(NC(=O)C3CC3)cc2CC1=O	-11.9	nt	0.2	-3.1	5.2	-1.5
CNC[C@H]1Oc2ccc(NC(=O)Cc3cn(C)c4ccccc34)cc2CC(=O)N([C@@H](C)CO)C[C@H]1C	0.0	10.1	0.2	0.8	1.2	82.7*!
CCC(=O)Nc1ccc2c(c1)OC[C@@H](C)NC[C@H](C)[C@@H](OC)CN(C)C2=O	nt	-12.0	0.1	nt	27.7*	3.6
Cc1noc(C)c1NC(=O)Nc1cccc2c1O[C@H](CN(C)Cc1ccc3c(c1)OCO3)[C@H](C)CN([C@@H](C)CO)C2=O	-2.3	nt	0.0	-1.8	-1.0	1.6
Nc1ccccc1C(O)(Cc1ccccc1)c1ccccc1 (configuration not stated)	-35.7	-1.6	0.0	2.1	36.4*	-0.8
COC(=O)C[C@@H]1CC[C@@H]2[C@H](COc3ccc(NC(=O)Cc4cccs4)cc3C(=O)N2C)O1	nt	-4.9	0.3	nt	-0.8	-0.5
CC(C)NC(=O)N(C)C[C@H]1Oc2c(NC(=O)CCCCCC(=O)Nc3ccccc3N)cccc2C(=O)N([C@@H](C)CO)C[C@@H]1C	2.1	nt	0.0	0.0	-1.3	nt
COc1cccc(OC)c1Nc1nc(C)nc2c1nnn2Cc1ccccc1Cl	2.9	-3.0	0.0	-3.3	60.3*	-2.4
Cc1ccc(S(=O)(=O)N(C)CC(=O)Oc2ccc(-c3nnco3)cc2)cc1	4.8	0.8	0.0	6.8	126.1*	-0.3
C[C@H](CO)N1C[C@H](C)[C@H](CN(C)C(=O)Nc2ccc3c(c2)OCO3)OCCCC[C@H](C)Oc2ccc(NC(=O)c3ccccc3)cc2C1=O	3.8	nt	0.2	-2.8	-7.0	-1.2
CCCN1[C@@H]2c3ccc(/C=C/c4ccccc4)c(=O)n3C[C@H]1[C@H](CO)[C@H]2C(=O)NCC1CC1	nt	nt	0.5	0.0	1.0	2.3
CC(C)C[C@@H](COCc1ccc(Cl)cc1)N1CCN(C(=O)c2ccc(C(F)(F)F)cc2)CCC1=O	nt	18.9	0.0	2.1	-4.9	nt
COc1ccc(NC(=O)N2[C@@H]3CNC[C@H]2C3c2ccc(-c3ccc(C)cc3)cc2)cc1 (some centres not stated)	nt	1.5	0.1	-0.1	32.7*!	nt
O=C(COc1ccc2c(-c3ccccc3)cc(=O)oc2c1)NC1CCS(=O)(=O)C1 (configuration not stated)	-2.8	nt	nt	-1.1	143.0*	-1.6
COc1cccc(C(=O)c2ncc(C(F)(F)F)cc2Cl)c1	nt	-14.5	0.0	-1.6	5.4	nt
C[C@H](CO)N1C[C@H](C)[C@H](CN(C)Cc2cncnc2)Oc2ncc(C#CC(C)(C)O)cc2C1=O	11.5	-5.8	-0.9	-0.3	4.0	7.8
C[C@H]1CN([C@@H](C)CO)C(=O)c2cccc(NC(=O)c3ccc(-c4nccs4)cc3)c2O[C@@H]1CN(C)Cc1ccc(-c2ccccc2)cc1	0.5	nt	-0.4	-0.1	75.1*	-3.6
COc1cccc(-c2ccc([C@H]3[C@@H](CO)N4CCCCN(C(=O)c5ccc(F)cc5)C[C@H]34)cc2)c1	-21.6	nt	0.0	-0.7	43.1*	2.4
COc1ccc(-c2ccc3n(c2=O)C[C@H]2[C@H](CO)[C@@H](C(=O)N4CCOCC4)N[C@@H]32)cc1	nt	7.0	-0.1	nt	3.4	-0.1
C/C=C(\C)C(=O)Nc1cccc(C2=NOC3(C2)C[C@@H](C(N)=O)N(C(=O)/C(C)=C/C)C3)c1 (some centres not stated)	-9.8	12.5	0.0	1.8	30.2*	8.3
C[C@@H]1CCCCO[C@H](CN(C)C(=O)Nc2cccc3ccccc23)[C@@H](C)CN([C@H](C)CO)C(=O)c2cc(NS(=O)(=O)c3cn(C)cn3)ccc2O1	1.4	nt	-0.1	1.1	-7.8	-15.0
C[C@H](CO)N1C[C@H](C)[C@H](CN(C)C(=O)C2CCOCC2)Oc2ncc(C3=CCCCC3)cc2C1=O	4.8	-1.9	-0.1	-1.7	-10.0	-1.2
